# Laboratory results taken from ChEMBL document CHEMBL3351530, “Analysis of subpocket selectivity and identification of potent selective inhibitors for matriptase and matriptase-2” (J Med Chem, 2014).
# How the values were obtained:
# [1] = target: T1, Transmembrane protease serine 6 (Homo sapiens, UniProt Q8IU80); assay: Inhibition of human recombinant matriptase-2 using Boc-Gln-Ala-Arg-AMC as substrate by microplate reader analysis
# T1 sequence (Q8IU80 whole entry): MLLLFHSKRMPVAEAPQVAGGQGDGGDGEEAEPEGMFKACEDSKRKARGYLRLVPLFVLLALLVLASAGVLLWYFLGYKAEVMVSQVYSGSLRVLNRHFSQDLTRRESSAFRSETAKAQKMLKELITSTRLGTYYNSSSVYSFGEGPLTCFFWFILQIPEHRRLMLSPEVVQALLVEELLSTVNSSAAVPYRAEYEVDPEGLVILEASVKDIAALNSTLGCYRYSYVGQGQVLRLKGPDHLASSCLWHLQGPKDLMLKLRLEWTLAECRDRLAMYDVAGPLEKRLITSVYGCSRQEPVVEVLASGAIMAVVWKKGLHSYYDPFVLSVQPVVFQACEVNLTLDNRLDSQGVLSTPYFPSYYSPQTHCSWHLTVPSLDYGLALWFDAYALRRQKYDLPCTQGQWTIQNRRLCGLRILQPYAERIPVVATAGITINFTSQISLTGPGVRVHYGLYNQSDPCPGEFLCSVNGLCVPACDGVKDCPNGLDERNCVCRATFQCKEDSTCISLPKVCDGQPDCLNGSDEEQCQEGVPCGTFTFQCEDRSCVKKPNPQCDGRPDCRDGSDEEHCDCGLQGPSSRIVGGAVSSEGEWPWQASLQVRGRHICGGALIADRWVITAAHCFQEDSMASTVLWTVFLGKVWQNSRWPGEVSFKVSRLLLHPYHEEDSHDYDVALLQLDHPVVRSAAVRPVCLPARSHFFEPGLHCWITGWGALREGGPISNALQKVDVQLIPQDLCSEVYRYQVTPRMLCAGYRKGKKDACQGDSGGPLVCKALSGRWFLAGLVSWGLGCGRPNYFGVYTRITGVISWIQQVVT
# Summary of the method: (§1)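 Recombinant human matriptase (aa 596−[…]) or matriptase-2 (aa 78−811), active-site titrated with MUGB; 1 nM enzyme at room temperature in 50 mM Tris-HCl, 15 mM NaCl, pH 7.4. AMC release read at 360/441 nm. If inhibition occurred at I/E = 10, Ki came from a Morrison fit; otherwise from substrate-velocity curves fitted to the best reversible model. At least 3 runs in duplicate, mean ± SD.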
# Homo sapiens [2] = organism: Homo sapiens; assay: Selectivity ratio of Ki for human recombinant matriptase-2 to Ki for human recombinant matriptase
# [3] = target: T2, Suppressor of tumorigenicity 14 protein (Homo sapiens, UniProt Q9Y5Y6); assay: Inhibition of human recombinant matriptase using Boc-Gln-Ala-Arg-AMC as substrate by microplate reader analysis; summary of the method: as §1
# T2 sequence (Q9Y5Y6 whole entry): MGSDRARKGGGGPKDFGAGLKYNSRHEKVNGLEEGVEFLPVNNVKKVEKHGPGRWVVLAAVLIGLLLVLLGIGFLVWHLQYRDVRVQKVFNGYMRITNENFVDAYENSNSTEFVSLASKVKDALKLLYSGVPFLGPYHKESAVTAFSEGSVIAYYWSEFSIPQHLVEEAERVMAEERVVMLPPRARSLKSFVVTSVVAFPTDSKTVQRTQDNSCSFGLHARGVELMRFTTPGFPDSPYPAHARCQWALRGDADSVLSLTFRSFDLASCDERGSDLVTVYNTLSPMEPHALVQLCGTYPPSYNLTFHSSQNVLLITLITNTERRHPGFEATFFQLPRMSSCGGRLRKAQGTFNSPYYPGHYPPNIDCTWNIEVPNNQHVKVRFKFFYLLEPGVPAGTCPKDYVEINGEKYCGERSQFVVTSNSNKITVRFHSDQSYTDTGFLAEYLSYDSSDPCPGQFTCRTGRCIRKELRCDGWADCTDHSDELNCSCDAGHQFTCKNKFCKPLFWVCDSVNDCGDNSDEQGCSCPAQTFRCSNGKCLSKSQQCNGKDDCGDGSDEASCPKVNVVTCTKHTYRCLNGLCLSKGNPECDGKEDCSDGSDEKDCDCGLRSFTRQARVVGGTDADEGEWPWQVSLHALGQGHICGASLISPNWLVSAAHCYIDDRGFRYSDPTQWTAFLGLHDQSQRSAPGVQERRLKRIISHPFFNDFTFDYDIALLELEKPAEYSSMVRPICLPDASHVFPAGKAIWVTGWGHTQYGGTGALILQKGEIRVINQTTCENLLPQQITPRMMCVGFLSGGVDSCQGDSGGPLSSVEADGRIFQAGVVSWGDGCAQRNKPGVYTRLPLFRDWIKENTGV
# Homo sapiens [4] = organism: Homo sapiens; assay: Selectivity ratio of Ki for human recombinant matriptase to Ki for human recombinant matriptase-2
structure (smiles),measurement,setting,value
C[C@H](NC(=O)[C@H](CCCCN)NC(=O)[C@@H](N)Cc1ccc(O)cc1)C(=O)N[C@@H](CCCNC(=N)N)C(=O)c1nc2ccccc2s1,Ki,[1],20.8 nM
same,Ratio Ki,Homo sapiens [2],23
same,Ki,[3],0.89 nM
N=C(N)NCCC[C@H](NC(=O)[C@H](Cc1ccc(O)cc1)NC(=O)[C@H](CCC(N)=O)NC(=O)[C@@H](N)CCCNC(=N)N)C(=O)c1nc2ccccc2s1,Ki,[1],0.74 nM
same,Ratio Ki,Homo sapiens [2],4
same,Ki,[3],0.18 nM
N=C(N)NCCC[C@H](NC(=O)[C@H](Cc1ccccc1)NC(=O)[C@H](CCC(N)=O)NC(=O)[C@@H](N)CCCNC(=N)N)C(=O)c1nc2ccccc2s1,Ki,[1],1.4 nM
same,Ratio Ki,Homo sapiens [2],6
same,Ki,[3],0.23 nM
C[C@H](NC(=O)[C@H](CCC(N)=O)NC(=O)[C@@H](N)CO)C(=O)N[C@@H](CCCNC(=N)N)C(=O)c1nc2ccccc2s1,Ki,[1],34.8 nM
same,Ratio Ki,Homo sapiens [2],378
same,Ki,[3],0.092 nM
N=C(N)NCCC[C@H](NC(=O)[C@@H]1CCCN1C(=O)[C@H](CC(N)=O)NC(=O)[C@@H](N)CCCNC(=N)N)C(=O)c1nc2ccccc2s1,Ki,[1],47.8 nM
same,Ratio Ki,Homo sapiens [2],49
same,Ki,[3],0.91 nM
C[C@H](NC(=O)[C@H](CCCNC(=N)N)NC(=O)[C@@H](N)CCCNC(=N)N)C(=O)N[C@@H](CCCNC(=N)N)C(=O)c1nc2ccccc2s1,Ki,[1],15.4 nM
same,Ratio Ki,Homo sapiens [2],22
same,Ki,[3],0.72 nM
CC(C)[C@H](NC(=O)[C@H](Cc1ccc(O)cc1)NC(=O)[C@@H](N)Cc1ccc(O)cc1)C(=O)N[C@@H](CCCNC(=N)N)C(=O)c1nc2ccccc2s1,Ki,[1],2.56 nM
same,Ratio Ki,Homo sapiens [2],0.08
same,Ratio Ki,Homo sapiens [4],13
same,Ki,[3],31.5 nM
C[C@H](NC(=O)[C@H](CC(N)=O)NC(=O)[C@@H](N)CCCCN)C(=O)N[C@@H](CCCNC(=N)N)C(=O)c1nc2ccccc2s1,Ki,[1],24.8 nM
same,Ratio Ki,Homo sapiens [2],62
same,Ki,[3],0.45 nM
CC(C)C[C@H](NC(=O)[C@@H](N)CCCNC(=N)N)C(=O)N[C@@H](CO)C(=O)N[C@@H](CCCNC(=N)N)C(=O)c1nc2ccccc2s1,Ki,[1],2.48 nM
same,Ratio Ki,Homo sapiens [2],1.79
same,Ki,[3],1.4 nM
N=C(N)NCCC[C@H](NC(=O)[C@H](Cc1ccc(O)cc1)NC(=O)[C@H](CS)NC(=O)[C@@H](N)Cc1c[nH]c2ccccc12)C(=O)c1nc2ccccc2s1,Ki,[1],1.03 nM
same,Ratio Ki,Homo sapiens [2],0.13
same,Ratio Ki,Homo sapiens [4],8
same,Ki,[3],7.98 nM
CC(C)C[C@H](N)C(=O)N[C@@H](Cc1c[nH]c2ccccc12)C(=O)N[C@@H](Cc1c[nH]c2ccccc12)C(=O)N[C@@H](CCCNC(=N)N)C(=O)c1nc2ccccc2s1,Ki,[1],1.98 nM
same,Ratio Ki,Homo sapiens [2],0.63
same,Ratio Ki,Homo sapiens [4],2
same,Ki,[3],3.22 nM
N=C(N)NCCC[C@H](NC(=O)[C@@H](N)Cc1c[nH]c2ccccc12)C(=O)N[C@@H](CCC(=O)O)C(=O)N[C@@H](CCCNC(=N)N)C(=O)c1nc2ccccc2s1,Ki,[1],46.8 nM
same,Ratio Ki,Homo sapiens [2],3
same,Ki,[3],14.7 nM
C[C@H](NC(=O)[C@H](Cc1ccc(O)cc1)NC(=O)[C@@H](N)CCCNC(=N)N)C(=O)N[C@@H](CCCNC(=N)N)C(=O)c1nc2ccccc2s1,Ki,[1],6.3 nM
same,Ratio Ki,Homo sapiens [2],45
same,Ki,[3],0.14 nM
CC(C)C[C@H](N)C(=O)N[C@@H](CCC(N)=O)C(=O)N[C@@H](C)C(=O)N[C@@H](CCCNC(=N)N)C(=O)c1nc2ccccc2s1,Ki,[1],13.5 nM
same,Ratio Ki,Homo sapiens [2],90
same,Ki,[3],0.15 nM
N=C(N)NCCC[C@H](NC(=O)[C@@H]1CCCN1C(=O)[C@H](CCC(N)=O)NC(=O)[C@@H](N)CCCNC(=N)N)C(=O)c1nc2ccccc2s1,Ki,[1],7.8 nM
same,Ratio Ki,Homo sapiens [2],128
same,Ki,[3],0.061 nM
